{
  "source": "paper PMC6774347",
  "about": "(European Journal of Organic Chemistry, 2019)",
  "key": {"CEM leukemia cell line": {"test_system": "CEM leukemia cell line", "assay": "Differential nuclear staining", "assay_type": "cell-based, human", "conditions": "48 h; for Concentration inducing significant death in CEM cells: tested 100 µM to 0.5 µM; for CEM cell death (in words): at the prepared / highest soluble concentrations", "procedure,_shortened": "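Live-cell imaging differential nuclear staining with Hoechst 33342 (all nuclei) and propidium iodide (dead cells). DMSO stocks at highest soluble concentration were serially diluted and added to cells in complete medium (final 1 % v/v DMSO), 100 µM down to 0.5 µM. Read at 48 h in quadruplicate. Controls were untreated, 1 % DMSO and 1.62 mM H2O2. CC50 (50 % membrane-integrity loss versus untreated) was linearly interpolated between the two concentrations nearest 50 %.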"}, "TK+ VZV": {"test_system": "TK+ VZV", "assay": "Antiviral assay, plaque formation in HEL cells", "assay_type": "cell-based, varicella-zoster virus (VZV)", "conditions": "Human alphaherpesvirus 3, HEL"}, "[1]": {"assay": "Compound solubility in DMSO stock and in the biological assays", "assay_type": "physicochemical", "conditions": "for Solubility (in words): stock solutions at highest soluble concentration in DMSO; for Compound crystallization in treated cells: CEM cells in complete media, 1 % v/v DMSO"}, "TK– VZV": {"test_system": "TK– VZV", "assay": "Antiviral assay, plaque formation in HEL cells", "assay_type": "cell-based, varicella-zoster virus (VZV)", "conditions": "Human alphaherpesvirus 3, HEL"}, "CEM cells": {"test_system": "CEM cells", "assay": "Annexin V-FITC / propidium iodide apoptosis assay", "assay_type": "cell-based, human", "conditions": "24 h, annexin-FITC and PI staining"}, "[2]": {"test_system": "MDA-MB-231 (MB-231) triple-negative breast cancer cell line", "assay": "Differential nuclear staining", "assay_type": "cell-based", "conditions": "Homo sapiens, MDA-MB-231, 72 h", "procedure,_shortened": "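MDA-MB-231 cells were stained with Hoechst 33342 and propidium iodide and imaged live. Serial dilutions from 100 µM (to 0.5 µM) in DMSO were added directly to cell-containing wells (final 1 % v/v DMSO). Read at 72 h in quadruplicate. Controls were untreated, 1 % DMSO and 1.62 mM H2O2. CC50 was linearly interpolated between the two concentrations flanking 50 % death relative to untreated cells.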"}},
  "data": [
    {"smiles": "COc1cc(OC)cc(-c2cn(-c3cc(=O)oc4ccc(Br)cc34)nn2)c1", "note": "[Compound 22, 6‐Bromo‐4‐(4‐(3,5‐dimethoxyphenyl)‐1H‐1,2,3‐triazol‐1‐yl)‐2H‐chromen‐2‐one]", "values": [
      {"measurement": "Concentration inducing significant death in CEM cells", "setting": "CEM leukemia cell line", "value": "approximately 10 µM"},
      {"measurement": "EC50", "setting": "TK+ VZV", "value": 58.5, "unit": "µM"}
    ]},
    {"smiles": "COc1cccc(-c2cn(-c3cc(=O)oc4ccc(Br)cc34)nn2)c1", "note": "[Compound 24, 6‐Bromo‐4‐(4‐(3‐methoxyphenyl)‐1H‐1,2,3‐triazol‐1‐yl)‐2H‐chromen‐2‐one]", "values": [
      {"measurement": "Concentration inducing significant death in CEM cells", "setting": "CEM leukemia cell line", "value": "approximately 10 µM"}
    ]},
    {"smiles": "COc1cc(-c2cn(-c3cc(=O)oc4ccc(Br)cc34)nn2)cc(OC)c1OC", "note": "[Compound 16, 6‐Bromo‐4‐(4‐(3,4,5‐trimethoxyphenyl)‐1H‐1,2,3‐triazol‐1‐yl)‐2H‐chromen‐2‐one]", "values": [
      {"measurement": "CEM cell death (in words)", "setting": "CEM leukemia cell line", "value": "did not induce significant CEM cell death"},
      {"measurement": "Solubility (in words)", "setting": "[1]", "value": "relatively soluble"}
    ]},
    {"smiles": "COc1cc(-c2cn(-c3cc(=O)oc4cc(C)ccc34)nn2)cc(OC)c1OC", "note": "[Compound 18, 7‐Methyl‐4‐(4‐(3,4,5‐trimethoxyphenyl)‐1H‐1,2,3‐triazol‐1‐yl)‐2H‐chromen‐2‐one]", "values": [
      {"measurement": "CEM cell death (in words)", "setting": "CEM leukemia cell line", "value": "did not induce quantifiable CEM cell death"},
      {"measurement": "Compound crystallization in treated cells", "setting": "[1]", "value": "significant compound crystallization"}
    ]},
    {"smiles": "COc1cc(-c2cn(-c3cc(=O)oc4c(Cl)cc(Cl)cc34)nn2)cc(OC)c1OC", "note": "[Compound 17, 6,8‐Dichloro‐4‐(4‐(3,4,5‐trimethoxyphenyl)‐1H‐1,2,3‐triazol‐1‐yl)‐2H‐chromen‐2‐one]", "values": [
      {"measurement": "CEM cell death (in words)", "setting": "CEM leukemia cell line", "value": "did not induce significant CEM cell death"},
      {"measurement": "EC50", "setting": "TK+ VZV", "value": 66.9, "unit": "µM"}
    ]},
    {"smiles": "COc1ccc(-c2cn(-c3cc(=O)oc4ccc(Br)cc34)nn2)cc1", "note": "[Compound 23, 6‐Bromo‐4‐(4‐(4‐methoxyphenyl)‐1H‐1,2,3‐triazol‐1‐yl)‐2H‐chromen‐2‐one]", "values": [
      {"measurement": "Concentration inducing significant death in CEM cells", "setting": "CEM leukemia cell line", "value": "approximately 10 µM"}
    ]},
    {"smiles": "COc1cc(-c2cn(-c3ccccc3)nn2)cc(OC)c1OC", "note": "[Compound 20, 1‐Phenyl‐4‐(3,4,5‐trimethoxyphenyl)‐1H‐1,2,3‐triazole]", "values": [
      {"measurement": "EC50", "setting": "TK– VZV", "value": 39.1, "unit": "µM"},
      {"measurement": "Solubility (in words)", "setting": "[1]", "value": "the most readily soluble of the compounds"},
      {"measurement": "EC50", "setting": "TK+ VZV", "value": 39.9, "unit": "µM"},
      {"measurement": "Mode of cell death (apoptosis vs necrosis)", "setting": "CEM cells", "value": "preferentially induces cell death via apoptosis"},
      {"measurement": "CC50", "setting": "[2]", "value": 55.4, "unit": "µM"}
    ]},
    {"smiles": "COc1ccc2c(-n3cc(-c4cc(OC)c(OC)c(OC)c4)nn3)cc(=O)oc2c1", "note": "[Compound 19, 7‐Methoxy‐4‐(4‐(3,4,5‐trimethoxyphenyl)‐1H‐1,2,3‐triazol‐1‐yl)‐2H‐chromen‐2‐one]", "values": [
      {"measurement": "CEM cell death (in words)", "setting": "CEM leukemia cell line", "value": "did not induce quantifiable CEM cell death"},
      {"measurement": "Compound crystallization in treated cells", "setting": "[1]", "value": "significant compound crystallization"}
    ]},
    {"smiles": "COc1cc(-c2cn(-c3cc(=O)oc4ccc(C)cc34)nn2)cc(OC)c1OC", "note": "[Compound 14, 6‐Methyl‐4‐(4‐(3,4,5‐trimethoxyphenyl)‐1H‐1,2,3‐triazol‐1‐yl)‐2H‐chromen‐2‐one]", "values": [
      {"measurement": "CEM cell death (in words)", "setting": "CEM leukemia cell line", "value": "did not induce significant CEM cell death"}
    ]},
    {"smiles": "COc1cc(-c2cn(-c3cc(=O)oc4ccccc34)nn2)cc(OC)c1OC", "note": "[Compound 13, 4‐(4‐(3,4,5‐Trimethoxyphenyl)‐1H‐1,2,3‐triazol‐1‐yl)‐2H‐chromen‐2‐one]", "values": [
      {"measurement": "CEM cell death (in words)", "setting": "CEM leukemia cell line", "value": "did not induce quantifiable CEM cell death"},
      {"measurement": "Compound crystallization in treated cells", "setting": "[1]", "value": "significant compound crystallization"}
    ]},
    {"smiles": "COc1cc(-c2cn(-c3cc(=O)oc4ccc(Cl)cc34)nn2)cc(OC)c1OC", "note": "[Compound 15, 6‐Chloro‐4‐(4‐(3,4,5‐trimethoxyphenyl)‐1H‐1,2,3‐triazol‐1‐yl)‐2H‐chromen‐2‐one]", "values": [
      {"measurement": "CEM cell death (in words)", "setting": "CEM leukemia cell line", "value": "demonstrated cytotoxicity at its highest soluble concentration"},
      {"measurement": "Solubility (in words)", "setting": "[1]", "value": "one of the least soluble compounds in the series"}
    ]}
  ]
}
